The source made the active and inactive calls. No cut-off for these calls is given here.
Tests used:
[1] = molecular target: T1, Oxysterols receptor LXR-alpha (Homo sapiens) (UniProt Q13133); assay: Agonist activity at recombinant LXRalphaLBD expressed in HEK293T cells co-expressing GAL4 DBD at 20 uM by transactivation assay; format: functional, cell-based; conditions: HEK-293T
T1 sequence (whole entry): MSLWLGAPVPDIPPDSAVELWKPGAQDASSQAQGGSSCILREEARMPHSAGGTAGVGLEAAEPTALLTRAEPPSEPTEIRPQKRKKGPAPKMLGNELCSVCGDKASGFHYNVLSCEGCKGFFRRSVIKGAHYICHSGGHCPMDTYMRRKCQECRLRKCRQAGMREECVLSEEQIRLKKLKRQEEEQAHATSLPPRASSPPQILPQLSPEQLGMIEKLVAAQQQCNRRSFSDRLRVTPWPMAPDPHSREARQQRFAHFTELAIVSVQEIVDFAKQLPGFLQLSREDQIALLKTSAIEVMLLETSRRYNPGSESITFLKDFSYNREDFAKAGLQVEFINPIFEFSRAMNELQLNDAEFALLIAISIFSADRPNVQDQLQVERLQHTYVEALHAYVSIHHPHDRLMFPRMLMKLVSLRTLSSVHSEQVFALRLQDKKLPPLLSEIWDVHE
How it was run: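 One-hybrid assay in HEK293T cells cotransfected with a Gal4 DBD–NR-LBD fusion (RXRα, LXRα, GR, PR, PPARδ or PPARγ) plus UAS-TK-Luc reporter. Compound was 20 μM, given alone or with agonist: 9cRA 0.1 μM (RXRα), TO901317 0.5 μM (LXRα), dexamethasone 50 nM (GR), progesterone 100 nM (PR), GW1516 10 μM (PPARδ), rosiglitazone 10 μM (PPARγ). Luciferase read-out; three independent experiments.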

HEK-293T [2] = assay: Antagonist activity at FXRalphaLBD expressed in HEK293T cells co-expressing GAL4 DBD assessed as inhibition of CDCA-induced transactivation at 60 uM after 18 hrs by luciferase reporter gene assay; format: functional, cell-based; conditions: Homo sapiens
How it was run: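 Mammalian one-hybrid assay in HEK293T cells cotransfected with pCMX-Gal4DBD-FXRαLBD, UAS-TK-Luc reporter and pRL-SV40 Renilla vector. Cells were exposed to vehicle or compound for 18 h, with or without 20 μM CDCA. Read-out was dual-luciferase. Three independent experiments.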

[3] = Antagonist activity at GST-tagged human recombinant FXRalphaLBD expressed in Escherichia coli BL21 cells assessed as inhibition of CDCA-induced SRC-1 co-activator association at 40 uM by HTRF assay; format: functional
How it was run: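 HTRF coactivator recruitment: 10 nM GST-human FXRαLBD (residues 238–473, E. coli BL21(DE3)), 0.83 nM anti-GST-Eu cryptate, 100 nM biotin-SRC1 peptide, 41.75 nM SA/XL665. Buffer was 50 mM Hepes pH 7.0, 125 mM KF, 0.125% CHAPS, 0.05% dry milk. Compound alone or with CDCA, 30 min at room temperature. Signal was 1000×(668/620 nm). Primary screen at 40 μM; IC50 as mean ± SE, three experiments.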

HEK-293T [4] = assay: Agonist activity at FXRalpha/RXRalpha expressed in HEK293T cells co-expressing GAL4 DBD after 18 hrs by luciferase based transactivation assay; format: functional, cell-based; conditions: Homo sapiens
How it was run: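 FXR transactivation in HEK293T cells transiently transfected with pcDNA3.1-FXRα, pcDNA3.1-RXRα, pGL3-FXRE-Luc and pRL-SV40 Renilla vector. Medium was replaced 6 h after transfection with medium holding compound at varied concentrations, with or without 20 μM CDCA, for 18 h. Read-out was dual-luciferase. Three independent experiments.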

Mus musculus [5] = assay: Reduction of hepatic cholesterol level in cholesterol-fed C57BL/6 mouse administered orally after 10 days; format: functional, organism-based
How it was run: (§1)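 Male C57BL/6 mice, 8–12 weeks old, were randomized into five groups of nine. Control mice had ground chow; the other groups had chow with 2% cholesterol. Compound (50 or 100 mg/kg) or reference (100 mg/kg) was suspended in 0.5% CMC-Na and given by oral gavage; control and vehicle mice got 0.5% CMC-Na. Serum and hepatic triglyceride and total cholesterol were measured.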

Mus musculus [6] = assay: Reduction of serum triglyceride level in cholesterol-fed C57BL/6 mouse at 100 mg/kg, po after 10 days; format: functional; parameters: scale not given: the % may be the effect or the level left; how it was run: as §1

COc1cc(/C=C2\C(=O)N(c3cccc([N+](=O)[O-])c3)N=C2c2ccccc2)ccc1O
Activity [1]: inactive
inhibition (HEK-293T [2]): Active
inhibition at 40 µM [3]: 70.4%
Activity (HEK-293T [4]): inactive
Activity (Mus musculus [5]): Dose-dependent effect
Activity (Mus musculus [6]): 60.3%
